Only some compounds are listed: those with a hit (about 4.9% of all), similar ones and a draw of the others.
STAT1 inh – STAT1 signaling inhibitors, primary screen, cell-based, HTS, luciferase reporter. inhibition, % at 5.5 µM. 0.35% of 200,000 active. NIH 3T3 STAT1-luciferase reporter, IFN-gamma, luminescence;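 active = inhibition above a set limit, the mean inhibition across all tested compounds plus 3 SD, cut at about 34% in these data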;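 note: 0% = IFN-gamma with DMSO and 100% = IFN-gamma with 300 µM nifuroxazide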
STAT3 act-1 – IL-6 driven STAT3 reporter potentiators, primary screen, U3A cells, luciferase, luminescence, MLSCN library; IL-6 STAT3-luciferase reporter; 100% = signal with IL-6 EC80 alone; activation (% of control), % at 5.6 µM; 0.91% of 190,000 active; AID 871, 2007;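 active = activation above the screen-wide mean of compound activation plus 3 SD, cut at about 130% in these data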;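 note: 0% = background luminescence of wells with medium and substrate only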
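Test system: Human STAT1-deficient U3A cells with stable STAT3-luciferase reporter | Also added: Interleukin-6, 33 ng/mL | Timing: Compound pre-incubation 1 h before IL-6, then 6 h stimulation at 37 °C | Technique: Luciferase reporter luminescence | Read-out: Percent of IL-6-only median luminescence | Benchmarks: IL-6-only wells as 100% reference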
STAT3 blocker – IL-6 driven STAT3 reporter inhibitors, primary screen, U3A cells, luciferase, luminescence, MLSCN library. inhibition, % at 5.5 µM. IL-6 STAT3-luciferase reporter; host cell line lacks STAT1. 0.89% of 190,000 active. AID 862, 2007;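 active = inhibition above the mean inhibition across all screened compounds plus 3 SD, cut at about 44% in these data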;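 note: 0% = DMSO only wells and 100% = 100 µM nifuroxazide control wells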
STAT1 act-1 – STAT1 signaling activators, primary screen, cell-based, HTS, luciferase reporter; NIH 3T3 STAT1-luciferase reporter, IFN-gamma, luminescence; 100% = IFN-gamma alone, no compound; activation (% of control), % at 5.5 µM; 2.6% of 200,000 active; AID 932, 2007;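 active = activation above the screen-wide mean activation plus 3 SD, cut at about 130% in these data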;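 note: raw ratio to IFN-gamma control signal so 100% means no change and 0% no light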
FLuc inh counter – firefly luciferase enzyme inhibitors, primary screen, artefact control for luciferase-based inhibitor screens, biochemical, luminescence, ATPLite | Luciferin 4-monooxygenase (Photinus pyralis), P08659 | 10 min | inhibition, % at 10 µM | 1.5% of 200,000 active | AID 1006, 2008;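 active = inhibition above about 50% when tested at 10 µM, limit read from the data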
Target sequence (P08659 whole entry, looked up): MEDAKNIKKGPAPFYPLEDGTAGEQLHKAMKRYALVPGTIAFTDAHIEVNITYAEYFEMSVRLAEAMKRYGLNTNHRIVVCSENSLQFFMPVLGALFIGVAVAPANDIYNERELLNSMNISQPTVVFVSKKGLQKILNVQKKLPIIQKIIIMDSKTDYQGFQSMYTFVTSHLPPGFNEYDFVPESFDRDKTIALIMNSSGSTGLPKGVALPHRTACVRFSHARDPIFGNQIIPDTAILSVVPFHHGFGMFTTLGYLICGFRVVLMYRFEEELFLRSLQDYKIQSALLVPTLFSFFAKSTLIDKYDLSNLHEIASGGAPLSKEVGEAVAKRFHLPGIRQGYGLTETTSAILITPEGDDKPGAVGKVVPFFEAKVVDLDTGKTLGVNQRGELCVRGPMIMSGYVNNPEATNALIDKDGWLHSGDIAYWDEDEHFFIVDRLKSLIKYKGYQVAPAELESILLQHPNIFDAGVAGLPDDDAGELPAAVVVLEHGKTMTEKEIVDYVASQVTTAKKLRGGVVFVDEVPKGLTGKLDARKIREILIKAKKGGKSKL
FLuc stim CS – FLuc activators, initial screening, artefact control for FLuc-dependent activation tests, biochemical, ATPlite luminescence. Luciferin 4-monooxygenase (Photinus pyralis), P08659. ATPlite luciferase biochemical, 10 min; 0 = ATP-free wells, 1 = DMSO control. activation factor at 10 µM. 200,000 tested, under 10 active. AID 1027, 2008;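 active = luciferase activation factor, scaled between plate controls, of at least 2 with compound at 10 µM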
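Material: luciferase plus luciferin reagent, cell-free. Medium: PBS buffer for ATP. Also added: ATP substrate, dispensed from a 10.24 µM working solution in PBS. Doses: test compounds dosed from 2 mM stocks in 100% DMSO. Incubation: 10 min post-reagent at room temperature. Technique: light output (luminescence). Read-out basis: luminescence gain marking luciferase activators.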
STAT3 act-2 – STAT3 reporter potentiators, retest of hits, confirmation, U3A cells, luciferase, luminescence | shares compounds with STAT3 act-1 | IL-6 potentiation; U3A cells lack STAT1; 100 means same as IL-6 alone | potentiation (% of control), % at 5.7 µM | 64% of 1,200 active;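 active = percent activation of the STAT3 luciferase reporter above a set limit taken from the earlier primary screen, cut at about 130% in these data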;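 note: 0% = background signal of medium plus substrate and 100% = median of IL-6 with DMSO wells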
NFkB act STAT3ct – NF-kB reporter activators in human cells, counter-screen for STAT3 activator project. shares compounds with STAT3 act-1. NF-kappaB reporter activation. activation (% of control), % at 5.7 µM. 11% of 1,200 active; in the data active = activation above about 120%;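 note: reporter induced by TNF-alpha stimulation; 100% = median of stimulated DMSO wells and 0% = no signal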
STAT1 act-2 – STAT1 reporter activators, IFN-gamma induced, counter-screen for STAT3 activator project, cell-based, NIH 3T3, luciferase luminescence; AID 1318, 2008; shares compounds with STAT3 act-1; NIH 3T3 STAT1-luciferase reporter; 13% of 1,200 active; activation (% of control), % at 5.7 µM;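 active = activation above the solvent-only control well mean plus 3 SD, set per screening run, cut at about 120% in these data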;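 note: 100% = IFN-gamma with DMSO median signal so 100% means no change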
An asterisk follows results filed as active; nt = no result given.

SMILES	STAT1 inh	STAT3 act-1	STAT3 blocker	STAT1 act-1	FLuc inh counter	FLuc stim CS	STAT3 act-2	NFkB act STAT3ct	STAT1 act-2
CCOc1ccccc1C(=O)Nn1c(C2CCC2)nc2ccccc2c1=O	-3	162*	-70	103	0	1	158*	98	99
CCOc1ccc(/C=N/O)cc1	-4	97	4	104	0	1	nt	nt	nt
Cc1ccc(C(=O)NNC(=O)c2cccc(S(=O)(=O)N3CCN(c4ccccc4)CC3)c2)cc1	-8	100	4	107	0	1	nt	nt	nt
Cc1nc(NC(=O)c2ccco2)sc1-c1csc(Nc2ccc(Cl)cc2)n1	2	146*	-56	98	-6	1.1	124	102	101
COc1ccc(NC(=O)N2CCn3c2nc2ccccc23)cc1	-3	151*	-59	103	-18	1.2	137*	105	98
Cc1nn(-c2ccccc2)c2c1C(c1cccs1)C(C#N)=C(N)O2 (stereo not given)	15	148*	-49	87	-6	1.1	129	102	95
CCOC(=O)c1[nH]c2ccccc2c1NC(=S)Nc1ccccc1	0	157*	-66	100	-7	1.1	163*	108	89
CC(=O)Nc1ccc(S(=O)(=O)Nc2nc3ccccc3nc2N2CCc3ccccc3C2)cc1	-14	137*	-48	112	13	0.9	140*	106	119
O=C(Nc1ccc2c(c1)oc1ccc(S(=O)(=O)N3CCCC3)cc12)C1CC1	-1	154*	-60	101	-1	1	94	103	102
O=C1C2C3C=CC(C3)C2C(=O)N1CNc1ccccn1 (stereo not given)	-1	140*	-46	101	-7	1.1	101	111	103
O=C(CCSCc1ccccc1)Nc1ccc2c(c1)OCCO2	-30	107	0	126	5	0.9	nt	nt	nt
O=C(COc1ccccc1CNCc1ccccc1)Nc1ccccc1	-6	143*	-51	102	-4	1	123	111	105
Cc1ccc(-c2nc(NCCN3CCOCC3)c3ccccc3n2)cc1	2	181*	-81	98	-4	1	169*	105	98
Cc1ccccc1OS(=O)(=O)c1cn(C)c(=O)n(C)c1=O	-3	108	-10	103	-3	1	nt	nt	nt
Cn1c(=O)c(/C=C/c2ccc(F)cc2)nc2ccccc21	-24	152*	-51	120	30	0.7	177*	120	129*
CCOc1cc(CNc2ccc3cn[nH]c3c2)ccc1OC	6	175*	-79	95	-5	1	161*	99	100
Cn1c(C(=O)Nc2ccccc2)cc2sccc21	-14	163*	-79	112	18	0.8	144*	123*	134*
Cc1cc(Nc2ccccc2)n(C(=O)c2ccc(Cl)cc2)n1	-33	140*	-46	123	-4	1	127	114	133*
O=C(Nc1nc2ccccc2s1)c1ccc2c(c1)S(=O)(=O)c1ccccc1C2=O	-5	140*	-38	102	-4	1	132	101	96
O=S(=O)(Nc1nc2ccccc2s1)c1ccc(Br)s1	1	142*	-47	100	-4	1	134*	107	97
O=C(NCCO)C(=O)c1c(-c2ccccc2)cc2ccccn12	-1	103	3	100	-4	1	nt	nt	nt
O=C(Oc1ccc(NC2=NS(=O)(=O)c3ccccc32)cc1)c1cccnc1	3	97	11	97	1	1	nt	nt	nt
CC(=O)Nc1cccc(NC(=S)Nc2ccc(F)cc2F)c1	10	107	-7	91	3	1	nt	nt	nt
CCOc1ccc(N2C(=O)CC(N(Cc3ccco3)C(C)=O)C2=O)cc1 (stereo not given)	0	104	0	99	5	0.9	nt	nt	nt
NC(=S)NNC(=O)C12CC3CC(CC(C3)C1)C2	3	85	21	98	-3	1	nt	nt	nt
SMILES	STAT1 inh	STAT3 act-1	STAT3 blocker	STAT1 act-1	FLuc inh counter	FLuc stim CS	STAT3 act-2	NFkB act STAT3ct	STAT1 act-2
C/C(O)=C(\N=Nc1cc(C)ccc1O)C(N)=O	5	143*	-46	93	-2	1	175*	129*	136*
COc1ccc(OC)c(Nc2nc(-c3cccs3)cs2)c1	-11	147*	-53	110	-9	1.1	121	112	103
CCC(=O)Nc1cccc(NC(=S)NC(=O)c2cccc(C)c2)c1	-27	100	0	124	11	0.9	nt	nt	nt
O=[N+]([O-])c1cccc(N2Cc3ccccc3C2)c1	-21	96	9	118	-6	1.1	nt	nt	nt
Cn1c(CN2CCN(c3cccc(Cl)c3)CC2)nc2ccccc21	4	139*	-42	100	-5	1.1	123	108	104
Cc1noc(N)c1C1(O)C(=O)N(C(C)C)c2ccccc21 (stereo not given)	11	98	4	89	-1	1	nt	nt	nt
O=C(NC1CCCCC1)C1c2ccccc2C(=O)N1Cc1ccc2c(c1)OCO2 (stereo not given)	8	99	9	93	-9	1.1	nt	nt	nt
COc1ccc(N/C(N)=N/c2nc(CSc3nnc(C)s3)cc(=O)[nH]2)cc1	4	110	-5	96	-8	1.1	nt	nt	nt
CC1=NN(c2nc(-c3ccc(C)cc3)cs2)C(=O)C1N=Nc1ccc2ccccc2c1 (stereo not given)	1	150*	-54	99	0	1	142*	102	97
O=[N+]([O-])c1ccc2[nH]ncc2c1	0	92	12	99	-4	1	nt	nt	nt
O=C(CSc1nc(C2CC2)nc2ccccc12)N1c2ccccc2Sc2ccc(C(F)(F)F)cc21	3	145*	-48	98	-6	1.1	123	110	98
CC(=O)c1cc(C(=O)N2CCc3c([nH]c4ccccc34)C2C2CCCCC2)[nH]n1 (stereo not given)	0	157*	-56	98	-6	1.1	155*	104	96
COCCNC(=S)NCCc1ccc(Cl)cc1Cl	-2	88	14	102	-8	1.1	nt	nt	nt

Source: PubChem
